Source: PubChem
The full list was thinned out, with hits kept by preference.
ABCB6 inh 2 = inhibitors of human ABC transporter ABCB6; Q9NP58; K562-ABCB6 porphyrin accumulation, flow cytometry, 1 h; hits give low values; fluorescence ratio to DMSO, % at 10 µM; 360,000 compounds, 0.19% hits;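 active means fluorescence ratio to DMSO below 75%, the collection mean minus 3 SD; inconclusive means too few cells collected in the well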;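 further: signal is porphyrin accumulated inside mitochondria; lower ratio means ABCB6 inhibition with less porphyrin fluorescence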
Myeloid diff MLP = compounds promoting myeloid differentiation. ER-HoxA9 myeloid progenitors, lysozyme-GFP differentiation, flow cytometry. calls only at 10 µM. 360,000 compounds, 1% hits. AID 624256;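 active means normalized GFP-positive differentiation at or above the plate's own cutoff, the solvent-only control mean plus 3 SD; inconclusive means no clear call, values can overlap the other calls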;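 further: cells exposed to compound for four days before flow analysis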
XiGFP reactiv = reactivates the inactive X chromosome in mouse fibroblasts; XiGFP mouse fibroblasts, % GFP-positive cells imaging, 3 d; cells co-treated with 5-aza-dC sensitizer; scaled so ellipticine positive control = 100%; activation, % at 7.58 µM; 360,000 compounds, 0.055% hits; AID 743238;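 active means mean normalized replicate activation at least 10% and every replicate at or above 10%; inconclusive means only one of the two criteria met; inactive means mean below 10% and not all replicates reach 10%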
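Assay system – SV40-immortalized XiGFP fibroblast cells, line 68-5-11 · Buffer or medium – DMEM supplemented with 5-aza-dC as sensitizing agent · Dosing – one concentration, pinned · Benchmarks – positive control ellipticine, 6 µM final · Times – 3 days compound exposure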
Hits are given with their value; – = inactive; ? = inconclusive; · = no result given; + = active, no number.

SMILES	ABCB6 inh 2	Myeloid diff MLP	XiGFP reactiv
CC(=O)Nc1ccc2c(c1)C(=O)N(C)[C@@H]1CC[C@@H](CC(=O)NCc3ccccc3)O[C@@H]1CO2	·	·	–
COc1cc(C(=O)Nc2cc(-c3ccccc3)[nH]n2)cc(OC)c1OC	–	–	·
O=C(CCCSc1nc2ccccc2[nH]1)NCc1ccccc1	–	–	–
Cc1nnc(-c2cccc(Br)c2)c2cn(-c3ccccc3)nc12	–	+	·
CCn1ccc2cc(OC)ccc2c1=S	–	–	·
CCC(=O)N[C@H]1CC[C@@H](CCn2cc(CN(C)C)nn2)O[C@H]1CO	·	·	–
O=C(CNC(=O)c1ccc2c(c1)OCO2)N/N=C(Br)/C=C/c1ccccc1	–	+	·
COc1ccc2c3c(n(C)c2c1)[C@@H](CO)N(C(=O)C1CCCCC1)CC31CN(C(=O)c2ccncc2)C1	·	·	–
O=c1cc(CSc2nnnn2-c2ccccc2)nc2sccn12	–	–	–
CN1CCN(NC(=O)c2cc(-c3ccccn3)nc3ccccc23)CC1	–	–	–
CCOc1ccccc1N1CCN(C(=O)c2ccncc2)CC1	–	·	·
Cc1c(Cc2ccccc2)c(=O)oc2c(C)c(OCc3nn[nH]n3)ccc12	–	–	·
CC(=O)N(C)C[C@@H]1Oc2cc(C#CCC(C)C)ccc2S(=O)(=O)N([C@H](C)CO)C[C@@H]1C	·	·	–
O=C(NCC[C@@H]1CC[C@H](NC(=O)C2CC2)[C@H](CO)O1)Nc1ccc(C(F)(F)F)cc1	·	·	–
COc1ccc(CN(C)C[C@H]2OCCCC[C@H](C)Oc3ccc(NS(=O)(=O)c4c(C)noc4C)cc3C(=O)N([C@@H](C)CO)C[C@@H]2C)cc1	·	·	–
CCCN1C(=O)/C(=C/C=C2\N(CC)c3ccccc3C2(C)C)SC1=S	–	+	·
COc1ccc(S(=O)(=O)N(C)C[C@@H]2Oc3ccc(NC(=O)Nc4ccc(F)cc4)cc3C(=O)N([C@H](C)CO)C[C@H]2C)cc1	·	·	–
C[C@H](CO)N1C[C@H](C)[C@@H](CN(C)Cc2ccncc2)Oc2ccc(NC(=O)Nc3ccc4c(c3)OCO4)cc2CC1=O	·	·	–
CC=Cc1ccc2n(c1=O)C[C@@H]1[C@@H](CO)[C@H](C(=O)NCc3ccncn3)N(C(=O)NC3CCCC3)[C@H]21 (mixture of isomers)	·	·	–
COCCCNC(=O)c1cc(-c2cccnc2)nc2ccccc12	–	–	–
CO[C@H]1CN(C)C(=O)c2cc(NC(=O)NC(C)C)ccc2OC[C@H](C)N(Cc2cncnc2)C[C@H]1C	·	·	–
CC(C)NC(=O)N(C)C[C@H]1Oc2ccccc2C(=O)N(C)C[C@@H]1C	·	·	–
CCNC(=O)C[C@@H]1CC[C@@H]2[C@H](COc3ccc(NC(=O)NC(C)C)cc3C(=O)N2C)O1	·	·	–
CCCN1C(=O)/C(=C2/C=Cc3ccccc3N2CC)SC1=S	–	+	–
C/C(=N/NC(=O)c1ccc(Cl)s1)c1ccc(NC(=O)COc2ccc(Cl)cc2)cc1	53	–	·
SMILES	ABCB6 inh 2	Myeloid diff MLP	XiGFP reactiv
O=C(C[C@H]1CC[C@@H](NC(=O)Nc2cc(F)ccc2F)[C@H](CO)O1)Nc1ccc(-c2ccccc2)cc1	·	·	–
C[C@H](CO)N1C[C@H](C)[C@@H](CN(C)Cc2ccncc2)Oc2cc(C3=CCCC3)ccc2S1(=O)=O	·	·	–
O=C(CN1CCN(C(=O)c2cc(C3CC3)nn2-c2ccccc2)CC1)Nc1ccc(F)cc1	–	–	–
Cc1nnc(SCC(=O)Nc2ccc([N+](=O)[O-])cc2)n1CC1CCCO1 (stereo not given)	–	–	–
O=C(COc1ccc(S(=O)(=O)N2CCCC2)cc1)Nc1ccc(F)cc1	–	–	–
O=C(O)CC(Cn1[nH]nnc1=S)c1ccccc1 (stereo not given)	–	+	·
Clc1ccc(C2[C@H]3CN(Cc4cccnc4)[C@H](c4ccccc4)C34CC2(c2cccnc2)C4)cn1 (stereo not given in full)	–	+	–
COc1ccc(Nc2c(-c3ccco3)nc3ccc(C)cn23)cc1	–	+	–
O=C1C(C2=C(O)c3ccccc3C2=O)=Nc2ccccc21	–	+	·
COc1ccc(CCNC2CC(=O)N(CCc3ccc(OC)c(OC)c3)C2=O)cc1OC (stereo not given)	–	–	·
O=C(N[C@@H]1CC[C@@H](CCn2cc(Cc3ccccc3)nn2)O[C@H]1CO)c1cnccn1	·	·	–
O=C(CCc1nc2ccccc2c(=O)[nH]1)N1CCN(c2ccc(F)cc2)CC1	–	–	–
N#C/C(=C\c1ccc(N2CCCCC2)o1)C(=O)Nc1cccc(Br)c1	–	+	93.7
Cn1cnc(S(=O)(=O)N2[C@@H]3CNC[C@H]2C3c2ccc(-c3cccnc3)cc2)c1 (stereo not given in full)	·	·	–
C=CCN1C(=O)/C(=C/C=C2/N(CC)c3ccc(S(=O)(=O)N(C)C)cc3N2CC)SC1=S	–	+	–
COc1ccc(C(C)NCCC(c2ccc(OC(C)C)cc2)c2ccccc2OC)cc1 (stereo not given)	–	+	–
